Laboratory results: publication PMC8925131 (Experimental cell research, 2021)

Legend:
wild type KRas CRC cells = experiment: Growth of wild type KRas CRC cells; format: cell-based; settings: wild type KRas CRC cells (Figure S12C)
mutant KRas CRC cells = experiment: Growth of mutant KRas CRC cells; format: cell-based; settings: mutant KRas CRC cells (Figure S12C)
mutant BRaf CRC cells = experiment: Growth of mutant BRaf CRC cells; format: cell-based; settings: mutant BRaf CRC cells (Figure S12C)
[1] = target: T1, Plekha7 (D175K) PH domain (Homo sapiens, UniProt Q6IQ23, D175K); experiment: Isothermal titration calorimetry; format: binding; settings: ITC, diC8-PI, D175K mutant versus wild-type PH domain
T1 sequence (Q6IQ23 164-298 D175K): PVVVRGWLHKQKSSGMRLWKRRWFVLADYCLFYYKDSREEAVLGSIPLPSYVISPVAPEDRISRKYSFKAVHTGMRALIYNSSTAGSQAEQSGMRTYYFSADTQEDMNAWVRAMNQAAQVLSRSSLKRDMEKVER
Method in brief: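 Human Plekha7 PH domain (residues 164–298, D175K mutant alongside wild type) was GST-vector expressed in E. coli BL21. ITC was run at 23 °C: 50 µM PH domain titrated with 0.5–1.0 mM diC8-phosphoinositides (PI(3,4)P2, PI(3,5)P2, PI(4,5)P2, PI(3,4,5)P3) in 30 mM NaCl, 15 mM Tris pH 7.6, 0.2 mM TCEP. Integrated heats were fit to a single-site model for Kd, reported as mean with SD.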

[2] = target: Plekha7-GFP (Pleckstrin homology domain containing, family A member 7, GFP fusion) (human) (UniProt Q6IQ23); experiment: FRET or BRET
Plekha7-GFP (Pleckstrin homology domain containing, family A member 7, GFP fusion) (human), sequence (Q6IQ23 whole entry, the tested form may be a part): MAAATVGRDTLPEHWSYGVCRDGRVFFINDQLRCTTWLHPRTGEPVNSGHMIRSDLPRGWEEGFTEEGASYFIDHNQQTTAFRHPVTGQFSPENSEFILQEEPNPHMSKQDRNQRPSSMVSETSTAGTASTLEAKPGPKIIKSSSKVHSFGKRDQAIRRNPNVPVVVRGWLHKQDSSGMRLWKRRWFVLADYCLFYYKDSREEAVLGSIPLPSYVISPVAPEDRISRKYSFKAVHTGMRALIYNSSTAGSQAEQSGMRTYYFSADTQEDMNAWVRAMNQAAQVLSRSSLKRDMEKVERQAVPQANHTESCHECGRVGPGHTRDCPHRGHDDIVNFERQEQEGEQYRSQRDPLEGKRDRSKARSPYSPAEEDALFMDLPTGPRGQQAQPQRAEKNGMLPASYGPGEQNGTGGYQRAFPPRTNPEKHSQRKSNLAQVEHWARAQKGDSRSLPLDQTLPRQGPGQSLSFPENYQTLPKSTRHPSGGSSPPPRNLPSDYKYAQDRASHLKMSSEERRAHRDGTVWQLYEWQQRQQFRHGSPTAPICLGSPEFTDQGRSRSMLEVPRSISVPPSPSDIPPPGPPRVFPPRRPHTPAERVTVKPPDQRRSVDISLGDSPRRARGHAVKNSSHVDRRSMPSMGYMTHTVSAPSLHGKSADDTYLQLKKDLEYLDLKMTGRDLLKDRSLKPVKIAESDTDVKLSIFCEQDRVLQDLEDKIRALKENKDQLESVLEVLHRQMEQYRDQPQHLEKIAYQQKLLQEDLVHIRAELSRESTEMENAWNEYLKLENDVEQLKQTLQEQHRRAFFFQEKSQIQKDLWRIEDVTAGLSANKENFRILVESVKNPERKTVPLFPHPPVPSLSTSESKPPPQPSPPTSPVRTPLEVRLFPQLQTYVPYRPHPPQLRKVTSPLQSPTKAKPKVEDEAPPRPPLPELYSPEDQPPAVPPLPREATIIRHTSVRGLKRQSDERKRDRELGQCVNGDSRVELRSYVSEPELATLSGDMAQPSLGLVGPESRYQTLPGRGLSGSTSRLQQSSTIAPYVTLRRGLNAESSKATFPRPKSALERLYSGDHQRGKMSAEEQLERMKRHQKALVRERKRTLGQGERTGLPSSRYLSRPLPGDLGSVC

Compound	effect on growth of wild type KRas CRC cells (wild type KRas CRC cells)	inhibition of mutant KRas CRC cell growth (mutant KRas CRC cells)	increase in affinity for Plekha7 (D175K) compared with the wild-type protein [1] [fold]	other results
CCCCCCCCCCCCCCCCCCOC[C@H](COP(=O)(O)OC1C(O)[C@@H](O)C(O)C[C@H]1O)OC (stereo partly drawn) [DPIEL]	without affecting the growth	selective inhibition	–	–
CC1(C)Oc2ccc(-c3csc(Cn4nc(CCO)c5ccccc5c4=O)n3)cc2O1 [PHT-7704, 2-((4-(2,2-dimethylbenzo[d][1,3]dioxol-5-yl)thiazol-2-yl)methyl)-4-(2-hydroxyethyl)phthalazin-1(2H)-one]	without affecting the growth	selective inhibition	–	inhibition of growth of mutant BRaf CRC cells (mutant BRaf CRC cells): inhibited the growth
CCCCCCCC(=O)OC[C@H](COP(=O)(O)O[C@H]1[C@H](O)[C@@H](O)[C@H](OP(=O)(O)O)[C@@H](OP(=O)(O)O)[C@H]1O)OC(=O)CCCCCCC [PI(3,4)P2]	–	–	10	–
CCCCCCCC(=O)OC[C@H](COP(=O)(O)O[C@H]1[C@H](O)[C@@H](OP(=O)(O)O)[C@H](OP(=O)(O)O)[C@@H](OP(=O)(O)O)[C@H]1O)OC(=O)CCCCCCC [PI(3,4,5)P3]	–	–	10	–
CCCCCCCC(=O)OC[C@H](COP(=O)(O)O[C@@H]1[C@H](O)[C@H](O)[C@@H](OP(=O)(O)O)[C@H](OP(=O)(O)O)[C@H]1O)OC(=O)CCCCCCC [PI(4,5)P2]	–	–	–	change of affinity for Plekha7 (D175K) compared with wild-type [1]: did not change
wild-type KRas-RFP (from UniProt P01116 1-189) (natural protein)	–	–	–	average fluorescence lifetime of Plekha7-GFP [2]: 1.9 ns
